Results as given in ChEMBL document CHEMBL5058577, “EUbOPEN Chemogenomics Library 2 (Multiplex)” (2022).

Tested on: U2OS
Assay: Multiplex assay against U2OS
Type: toxicity, cell-based
Conditions: human
In short: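 Cells were classed with CellPathfinder machine-learning gating, first as Hoechst high-intensity objects or normal cells, then (normal cells) as healthy, pyknosed or fragmented nuclei, and finally (pyknosed cells) as mitotic or apoptotic. Staining of live cells at seeding used Hoechst33342, BioTracker Green Microtubule Cytoskeleton Dye, MitoTracker Red and Annexin V Alexa Fluor 680, with imaging on a CQ1 microscope at 37°C and 5% CO2 after compound addition. Tubulin, mitochondrial-mass and membrane-permeability phenotypes are per cents of healthy-nucleus cells.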

[1] = 12 h, 1 µM, compound concentration 1 uM, replicate 1
[2] = 12 h, 1 µM, compound concentration 1 uM, replicate 2
[3] = 12 h, 10 µM, compound concentration 10 uM, replicate 1
[4] = 12 h, 10 µM, compound concentration 10 uM, replicate 2
[5] = 24 h, 1 µM, compound concentration 1 uM, replicate 1
[6] = 24 h, 1 µM, compound concentration 1 uM, replicate 2
[7] = 24 h, 10 µM, compound concentration 10 uM, replicate 1
[8] = 24 h, 10 µM, compound concentration 10 uM, replicate 2
[9] = 48 h, 1 µM, compound concentration 1 uM, replicate 1
[10] = 48 h, 1 µM, compound concentration 1 uM, replicate 2
[11] = 48 h, 10 µM, compound concentration 10 uM, replicate 1
[12] = 48 h, 10 µM, compound concentration 10 uM, replicate 2

## O=S(=O)(c1ccccc1)c1cnc2c(N3CCNCC3)cccc2c1 [INTEPIRDINE]
[1]
  Population Apoptotic (%): 76%
  Population Fragmented Nuclei (%): 23%
  Population Healthy Nuclei (%): 68%
  Population Hoechst High Intensity Objects (%): 1%
  Population Membrane Permeable-Phenotype (%): 6%
  Population Mitochondria Different-Phenotype (%): 3%
  Population Mitotic Cells (%): 23%
  Population Normal (%): 98%
  Population Pyknosed Nuclei (%): 7%
  Population Tubulin-Different-Phenotype (%): 4%
  Total Cell Count: 267
[2]
  Population Apoptotic (%): 70%
  Population Fragmented Nuclei (%): 17%
  Population Healthy Nuclei (%): 71%
  Population Hoechst High Intensity Objects (%): 0%
  Population Membrane Permeable-Phenotype (%): 7%
  Population Mitochondria Different-Phenotype (%): 6%
  Population Mitotic Cells (%): 30%
  Population Normal (%): 100%
  Population Pyknosed Nuclei (%): 11%
  Population Tubulin-Different-Phenotype (%): 7%
  Total Cell Count: 88
[3]
  Population Apoptotic (%): 58%
  Population Fragmented Nuclei (%): 25%
  Population Healthy Nuclei (%): 61%
  Population Hoechst High Intensity Objects (%): 3%
  Population Membrane Permeable-Phenotype (%): 23%
  Population Mitochondria Different-Phenotype (%): 11%
  Population Mitotic Cells (%): 41%
  Population Normal (%): 96%
  Population Pyknosed Nuclei (%): 12%
  Population Tubulin-Different-Phenotype (%): 14%
  Total Cell Count: 204
[4]
  Population Apoptotic (%): 85%
  Population Fragmented Nuclei (%): 10%
  Population Healthy Nuclei (%): 79%
  Population Hoechst High Intensity Objects (%): 2%
  Population Membrane Permeable-Phenotype (%): 12%
  Population Mitochondria Different-Phenotype (%): 13%
  Population Mitotic Cells (%): 14%
  Population Normal (%): 97%
  Population Pyknosed Nuclei (%): 10%
  Population Tubulin-Different-Phenotype (%): 10%
  Total Cell Count: 139
[5]
  Population Apoptotic (%): 80%
  Population Fragmented Nuclei (%): 22%
  Population Healthy Nuclei (%): 67%
  Population Hoechst High Intensity Objects (%): 2%
  Population Membrane Permeable-Phenotype (%): 7%
  Population Mitochondria Different-Phenotype (%): 2%
  Population Mitotic Cells (%): 19%
  Population Normal (%): 97%
  Population Pyknosed Nuclei (%): 9%
  Population Tubulin-Different-Phenotype (%): 4%
  Total Cell Count: 319
[6]
  Population Apoptotic (%): 69%
  Population Fragmented Nuclei (%): 14%
  Population Healthy Nuclei (%): 73%
  Population Hoechst High Intensity Objects (%): 0%
  Population Membrane Permeable-Phenotype (%): 3%
  Population Mitochondria Different-Phenotype (%): 3%
  Population Mitotic Cells (%): 30%
  Population Normal (%): 99%
  Population Pyknosed Nuclei (%): 12%
  Population Tubulin-Different-Phenotype (%): 1%
  Total Cell Count: 108
[7]
  Population Apoptotic (%): 72%
  Population Fragmented Nuclei (%): 23%
  Population Healthy Nuclei (%): 60%
  Population Hoechst High Intensity Objects (%): 3%
  Population Membrane Permeable-Phenotype (%): 17%
  Population Mitochondria Different-Phenotype (%): 14%
  Population Mitotic Cells (%): 27%
  Population Normal (%): 96%
  Population Pyknosed Nuclei (%): 16%
  Population Tubulin-Different-Phenotype (%): 10%
  Total Cell Count: 233
[8]
  Population Apoptotic (%): 77%
  Population Fragmented Nuclei (%): 10%
  Population Healthy Nuclei (%): 77%
  Population Hoechst High Intensity Objects (%): 0%
  Population Membrane Permeable-Phenotype (%): 10%
  Population Mitochondria Different-Phenotype (%): 17%
  Population Mitotic Cells (%): 22%
  Population Normal (%): 99%
  Population Pyknosed Nuclei (%): 11%
  Population Tubulin-Different-Phenotype (%): 6%
  Total Cell Count: 156
[9]
  Population Apoptotic (%): 89%
  Population Fragmented Nuclei (%): 15%
  Population Healthy Nuclei (%): 70%
  Population Hoechst High Intensity Objects (%): 3%
  Population Membrane Permeable-Phenotype (%): 6%
  Population Mitochondria Different-Phenotype (%): 4%
  Population Mitotic Cells (%): 10%
  Population Normal (%): 96%
  Population Pyknosed Nuclei (%): 14%
  Population Tubulin-Different-Phenotype (%): 4%
  Total Cell Count: 416
[10]
  Population Apoptotic (%): 76%
  Population Fragmented Nuclei (%): 13%
  Population Healthy Nuclei (%): 68%
  Population Membrane Permeable-Phenotype (%): 3%
  Population Mitochondria Different-Phenotype (%): 2%
  Population Mitotic Cells (%): 23%
  Population Pyknosed Nuclei (%): 18%
  Population Tubulin-Different-Phenotype (%): 2%
  Total Cell Count: 148
[11]
  Population Apoptotic (%): 78%
  Population Fragmented Nuclei (%): 22%
  Population Healthy Nuclei (%): 59%
  Population Hoechst High Intensity Objects (%): 4%
  Population Membrane Permeable-Phenotype (%): 15%
  Population Mitochondria Different-Phenotype (%): 7%
  Population Mitotic Cells (%): 22%
  Population Normal (%): 95%
  Population Pyknosed Nuclei (%): 17%
  Population Tubulin-Different-Phenotype (%): 6%
  Total Cell Count: 302
[12]
  Population Apoptotic (%): 95%
  Population Fragmented Nuclei (%): 13%
  Population Healthy Nuclei (%): 75%
  Population Hoechst High Intensity Objects (%): 2%
  Population Membrane Permeable-Phenotype (%): 10%
  Population Mitochondria Different-Phenotype (%): 12%
  Population Mitotic Cells (%): 4%
  Population Normal (%): 97%
  Population Pyknosed Nuclei (%): 11%
  Population Tubulin-Different-Phenotype (%): 4%
  Total Cell Count: 201
